Test results: ChEMBL document CHEMBL3576866, “Discovery of a Cyclic Boronic Acid β-Lactamase Inhibitor (RPX7009) with Utility vs Class A Serine Carbapenemases” (J Med Chem, 2015)
pKi: −log10 of the molar value. In brackets after ≈: the same amount, converted by molar mass. Blank lines part the entries; values can stand above or below the compound they belong to. Activity calls are given as the source filed them. The calls are words filed in the database; no cut-off is given here.

Assays:
[1] = target: Beta-lactamase (Klebsiella pneumoniae) (UniProt Q93LQ9); test: Inhibition of Klebsiella pneumoniae KP1004 KPC 2 carbapenemase assessed as minimum concentration required to reduce biapenem MIC from […] ug/ml to 1 ug/mL by broth microdilution method
Beta-lactamase (Klebsiella pneumoniae), sequence (Q93LQ9 as listed by the source): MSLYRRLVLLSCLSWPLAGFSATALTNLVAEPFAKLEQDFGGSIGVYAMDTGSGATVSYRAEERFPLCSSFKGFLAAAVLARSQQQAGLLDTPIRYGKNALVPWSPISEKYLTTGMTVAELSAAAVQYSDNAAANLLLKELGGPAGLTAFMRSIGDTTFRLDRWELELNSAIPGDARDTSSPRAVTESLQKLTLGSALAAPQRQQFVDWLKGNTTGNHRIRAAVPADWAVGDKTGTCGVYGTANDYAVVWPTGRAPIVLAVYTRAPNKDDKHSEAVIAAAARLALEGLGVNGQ

Klebsiella pneumoniae [2] = test: Antibacterial activity against Klebsiella pneumoniae KP1004 by broth microdilution method; type: functional, organism-based
Klebsiella oxytoca [3] = test: Antibacterial activity against Klebsiella oxytoca KX1019 expressing KPC2/OXA2 by broth microdilution method; type: functional
Klebsiella pneumoniae [4] = test: Antibacterial activity against Klebsiella pneumoniae KP1082 expressing KPC2/SHV-1 by broth microdilution method; type: functional
Klebsiella pneumoniae [5] = test: Antibacterial activity against Klebsiella pneumoniae KP1088 expressing KPC3/SHV-11/TEM-1 by broth microdilution method; type: functional
Klebsiella pneumoniae [6] = test: Antibacterial activity against Klebsiella pneumoniae KP1083 expressing KPC3/SHV-1/TEM-1 by broth microdilution method; type: functional
Klebsiella pneumoniae [7] = test: Antibacterial activity against Klebsiella pneumoniae KP1008 expressing KPC2 by broth microdilution method; type: functional
Klebsiella pneumoniae [8] = test: Antibacterial activity against Klebsiella pneumoniae KP1004 expressing KPC2/TEM1/SHV11 by broth microdilution method; type: functional
Klebsiella oxytoca [9] = test: Antibacterial activity against Klebsiella oxytoca KX1017 expressing KPC2/OXA2/SHV30 by broth microdilution method; type: functional
Klebsiella pneumoniae [10] = test: Antibacterial activity against Klebsiella pneumoniae KP1087 expressing KPC2/CTX-M-15/SHV-11/TEM-1 by broth microdilution method; type: functional
Enterobacter cloacae = test: Antibacterial activity against Enterobacter cloacae ECL1058 expressing KPC3/SHV-11/TEM-1 by broth microdilution method; type: functional
Escherichia coli [11] = test: microbe, parasite or virus in culture; settings: EC1007
Klebsiella pneumoniae [12] = test: Antibacterial activity against Klebsiella pneumoniae KP1084 expressing KPC3/SHV-11/TEM-1 by broth microdilution method; type: functional
[13] = Competitive inhibition of Escherichia coli RTEM-1
Klebsiella pneumoniae [14] = test: Antibacterial activity against Klebsiella pneumoniae KP1074 in Swiss webster neutropenic mouse lung infection model assessed as change in log10 CFU in lung at 50 mg/kg, ip administered every 2 hrs starting at 2 hrs postinfection measured after 24 hrs relative to control; type: functional
Method in brief: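 Swiss Webster mice made neutropenic with cyclophosphamide and infected intratracheally under isoflurane with KP1074. […] Lungs harvested 24 h after the start of treatment, homogenized and plated for CFU.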

Klebsiella pneumoniae [15] = test: microbe, parasite or virus in culture; settings: KP1005
Klebsiella pneumoniae [16] = test: microbe, parasite or virus in culture; settings: KP1011
Klebsiella pneumoniae [17] = test: microbe, parasite or virus in culture; settings: KP1009
Escherichia coli [18] = test: microbe, parasite or virus in culture; settings: EC1009
Klebsiella aerogenes = test: microbe, parasite or virus in culture; settings: EA1028
Klebsiella oxytoca [19] = test: microbe, parasite or virus in culture; settings: KX1001
Escherichia coli [20] = test: microbe, parasite or virus in culture; settings: EC1011
Escherichia coli [21] = test: microbe, parasite or virus in culture; settings: EC1008
Klebsiella pneumoniae [22] = test: microbe, parasite or virus in culture; settings: KP1010
[23] = Inhibition of Escherichia coli MV1183 TEM-1 using nitrocefin as substrate preincubated for 10 mins followed by substrate addition measured for 500 secs

MEC [1]: 1.25 µg/mL
Structure (SMILES): CO/N=C(\C(=O)N[C@H]1CC[C@@H](CC(=O)O)OB1O)c1csc(N)n1 (stereo in doubt)
Activity (Klebsiella pneumoniae [2]): inactive

MEC [1]: 0.15 µg/mL
Structure (SMILES): O=C(O)C[C@@H]1CC[C@H](NC(=O)Cc2cccnc2)B(O)O1
Activity (Klebsiella pneumoniae [2]): inactive

MEC [1]: 0.3 µg/mL
Structure (SMILES): NCCSCC(=O)N[C@H]1CC[C@@H](CC(=O)O)OB1O
Activity (Klebsiella pneumoniae [2]): inactive

Structure (SMILES): C[C@@H](O)[C@H]1C(=O)N2C(C(=O)O)=C(SCCNC=N)C[C@H]12 [IMIPENEM ANHYDROUS]
MIC (Klebsiella oxytoca [3]): 4 µg/mL (≈ 13.4 µM)
MIC (Klebsiella pneumoniae [4]): 4 µg/mL (≈ 13.4 µM)
MIC (Klebsiella pneumoniae [5]): 32 µg/mL (≈ 107 µM)
MIC (Klebsiella pneumoniae [6]): 16 µg/mL (≈ 53.4 µM)
MIC (Klebsiella pneumoniae [7]): 4 µg/mL (≈ 13.4 µM)
MIC (Klebsiella pneumoniae [8]): 8 µg/mL (≈ 26.7 µM)
MIC (Klebsiella oxytoca [9]): 8 µg/mL (≈ 26.7 µM)
MIC (Klebsiella pneumoniae [10]): 16 µg/mL (≈ 53.4 µM)
MIC (Enterobacter cloacae): 8 µg/mL (≈ 26.7 µM)
MIC (Escherichia coli [11]): 8 µg/mL (≈ 26.7 µM)
MIC (Klebsiella pneumoniae [12]): 64 µg/mL (≈ 214 µM)

Structure (SMILES): CC(=O)NC(Cc1cccc(C(=O)O)c1)B(O)O (stereo not given)
pKi [13]: 6.96

MEC [1]: 0.61 µg/mL
Structure (SMILES): Nc1nc(CC(=O)N[C@H]2CC[C@@H](CC(=O)O)OB2O)cs1
Activity (Klebsiella pneumoniae [2]): inactive

MEC [1]: 0.15 µg/mL
Structure (SMILES): O=C(O)C[C@@H]1CC[C@H](NC(=O)C2CC2)B(O)O1
Activity (Klebsiella pneumoniae [2]): inactive

MIC (Klebsiella oxytoca [3]): 8 µg/mL (≈ 22.8 µM)
MIC (Klebsiella pneumoniae [4]): 4 µg/mL (≈ 11.4 µM)
MIC (Klebsiella pneumoniae [5]): 32 µg/mL (≈ 91.3 µM)
MIC (Klebsiella pneumoniae [6]): 16 µg/mL (≈ 45.7 µM)
MIC (Klebsiella pneumoniae [7]): 8 µg/mL (≈ 22.8 µM)
MIC (Klebsiella pneumoniae [8]): 8 µg/mL (≈ 22.8 µM)
MIC (Klebsiella oxytoca [9]): 4 µg/mL (≈ 11.4 µM)
MIC (Klebsiella pneumoniae [10]): 16 µg/mL (≈ 45.7 µM)
MIC (Enterobacter cloacae): 8 µg/mL (≈ 22.8 µM)
MIC (Escherichia coli [11]): 8 µg/mL (≈ 22.8 µM)
MIC (Klebsiella pneumoniae [12]): 64 µg/mL (≈ 183 µM)
Structure (SMILES): C[C@@H](O)[C@H]1C(=O)N2C(C(=O)[O-])=C(SC3Cn4cnc[n+]4C3)[C@H](C)[C@H]12 (stereo not given in full) [BIAPENEM]
deltalog10CFU (Klebsiella pneumoniae [14]): 0.88

Structure (SMILES): CO/N=C(\C(=O)N[C@@H]1C(=O)N2C(C(=O)[O-])=C(C[N+]3(C)CCCC3)CS[C@H]12)c1csc(N)n1
MIC (Klebsiella pneumoniae [15]): 64 µg/mL (≈ 133 µM)
MIC (Klebsiella pneumoniae [16]): 64 µg/mL (≈ 133 µM)
MIC (Klebsiella pneumoniae [17]): > 64 µg/mL
MIC (Escherichia coli [18]): 8 µg/mL (≈ 16.6 µM)
MIC (Klebsiella aerogenes): > 64 µg/mL
MIC (Klebsiella oxytoca [19]): 4 µg/mL (≈ 8.32 µM)
MIC (Escherichia coli [20]): 8 µg/mL (≈ 16.6 µM)
MIC (Escherichia coli [21]): > 64 µg/mL
MIC (Klebsiella pneumoniae [22]): 2 µg/mL (≈ 4.16 µM)

MEC [1]: 0.15 µg/mL
Structure (SMILES): O=C(O)C[C@@H]1CC[C@H](NC(=O)Cc2ccccc2)B(O)O1
Activity (Klebsiella pneumoniae [2]): inactive

Structure (SMILES): CC(=O)NC(Cc1cccc(C(=O)O)c1O)B(O)O (stereo not given)
pKi [23]: 7.89

MEC [1]: 0.15 µg/mL
Structure (SMILES): O=C(O)C[C@@H]1CC[C@H](NC(=O)Cc2ccccn2)B(O)O1
Activity (Klebsiella pneumoniae [2]): inactive

MEC [1]: 0.16 µg/mL
Structure (SMILES): O=C(O)C[C@@H]1CC[C@H](NC(=O)Cc2ccccc2O)B(O)O1
Activity (Klebsiella pneumoniae [2]): inactive
